Kir21 block: blocks the mouse Kir2.1 inward-rectifier potassium channel; P35561; HEK293-Kir2.1, FluxOR thallium flux fluorescence; hits give low values; B-score at 10 µM; 310,000 tested, 0.85% active;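 active = fluorescence ratio B-score at or below minus 3 SD of library scores, with starting-brightness B-score within 2 SD, cut at about -4.2 in these data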;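 note: channel flux triggered by added potassium and thallium sulfate stimulus; B-score of peak minus minimum fluorescence over baseline after thallium stimulus; more negative B-score means stronger Kir2.1 block with less thallium influx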
TRPC6 inh: mouse TRPC6 channel inhibition; HEK293-TRPC6, membrane potential dye, ACh-evoked depolarization; hits give low values; B-score at 10 µM; 310,000 tested, 1.1% active; AID 2553;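 active = B-score under library mean minus 3 SD, initial fluorescence not abnormally high, positive integrated signal ratio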;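 note: B-score derived from integrated fluorescence ratio over the kinetic read; more negative B-score means stronger inhibition of depolarization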
TRPC6 act: mouse TRPC6 channel activation. HEK293-TRPC6 membrane potential dye fluorescence; hits give high values. B-score at 10 µM. 310,000 tested, 0.13% active;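 active = B-score of the integrated fluorescence ratio above library mean plus 3 SD, and starting fluorescence ratio within library mean plus 5 SD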;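 note: higher score means more depolarization so channel activation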
TRPC4 PAM: allosteric potentiators of mouse TRPC4 channel; HEK293 TRPC4beta/mu-opioid, DAMGO EC20, Fluo-4 Ca2+ flux; hits give high values; AID 2227; B-score at 10 µM; 310,000 tested, 0.42% active; Q9QUQ5;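 active = B-score of calcium response area above 5 SD of library B-scores, with initial fluorescence ratio within 5 SD of library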;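 note: B-score of integrated fluorescence ratio over time as area under calcium response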
Target sequence (Q9QUQ5 whole entry, looked up): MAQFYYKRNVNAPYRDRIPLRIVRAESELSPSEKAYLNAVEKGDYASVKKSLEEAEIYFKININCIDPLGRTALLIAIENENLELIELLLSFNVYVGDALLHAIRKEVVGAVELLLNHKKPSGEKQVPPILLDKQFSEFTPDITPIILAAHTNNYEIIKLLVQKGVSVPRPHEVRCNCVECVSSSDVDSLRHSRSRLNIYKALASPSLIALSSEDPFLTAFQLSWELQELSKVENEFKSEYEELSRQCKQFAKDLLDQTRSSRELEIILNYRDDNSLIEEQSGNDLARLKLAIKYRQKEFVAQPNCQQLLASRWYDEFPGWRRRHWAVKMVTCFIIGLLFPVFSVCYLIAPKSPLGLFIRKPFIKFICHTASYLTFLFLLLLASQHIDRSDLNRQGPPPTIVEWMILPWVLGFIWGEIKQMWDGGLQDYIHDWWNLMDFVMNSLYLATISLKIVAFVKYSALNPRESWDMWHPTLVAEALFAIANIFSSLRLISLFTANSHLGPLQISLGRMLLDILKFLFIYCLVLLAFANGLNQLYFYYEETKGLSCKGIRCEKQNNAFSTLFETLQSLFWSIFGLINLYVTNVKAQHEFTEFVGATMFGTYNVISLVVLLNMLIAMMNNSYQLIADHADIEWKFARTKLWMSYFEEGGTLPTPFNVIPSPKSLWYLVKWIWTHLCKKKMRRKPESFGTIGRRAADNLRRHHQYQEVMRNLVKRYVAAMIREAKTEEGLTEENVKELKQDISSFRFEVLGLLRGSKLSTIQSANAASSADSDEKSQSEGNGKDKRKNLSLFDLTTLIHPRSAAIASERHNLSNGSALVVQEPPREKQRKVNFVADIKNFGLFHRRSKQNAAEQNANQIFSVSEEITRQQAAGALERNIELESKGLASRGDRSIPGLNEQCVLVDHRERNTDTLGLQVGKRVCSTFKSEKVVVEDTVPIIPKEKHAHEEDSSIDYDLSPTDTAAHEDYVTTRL
TRPC4 block: blocks the mouse TRPC4 cation channel; Q9QUQ5; HEK293 TRPC4beta/mu-opioid, DAMGO-evoked Fluo4 calcium flux; hits give low values; B-score at 10 µM; 300,000 tested, 0.39% active; AID 2247;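 active = B-score over 3 SD under the library average, no early fluorescence shift, positive overall ratio signal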
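test system = HEK293 cells with stable TRPC4beta plus mu-opioid receptor expression | detection = Fluo4 Ca2+ flux fluorescence | read-out = integrated fluorescence ratio relative to baseline, converted to per-well B score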
TRPC4 agonist: TRPC4 (mouse) channel activation; B-score at 10 µM; 310,000 tested, 0.49% active; HEK293 TRPC4beta/mu-opioid, Fluo4 calcium fluorescence; hits give high values;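 active = B-score above 5 SD of library B-scores, and initial fluorescence ratio not above library mean plus 5 SD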;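 note: positive B-score marks a calcium rise read as TRPC4 activation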
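Material: HEK293 stable line with TRPC4beta plus mu-opioid receptor; technique: Fluo4 calcium-sensitive dye fluorescence, kinetic, 1 Hz baseline; timing: Fluo4 dye loading 45 min at room temperature, 110 s recording; controls: assay buffer as low control, maximal DAMGO as high control; read-out: integrated baseline-normalised fluorescence ratio, converted to per-well B score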
An asterisk follows results filed as active; i = inactive. This is a sample that favours compounds with a hit; in the whole collection about 3% have one here.

SMILES	Kir21 block	TRPC6 inh	TRPC6 act	TRPC4 PAM	TRPC4 block	TRPC4 agonist
FC(F)(F)c1ccc(Cl)c(-n2c(Cc3cccs3)n[nH]c2=S)c1	-2.5	i	i	i	i	i
Cc1cc(-c2ccc(C)c(S(=O)(=O)NCCCN3CCCCCC3)c2)on1	0.65	i	i	10*	i	i
CN(C)c1ccc(C2N3CC4(C)CN2CC(C)(C3)C4O)cc1 (stereo unspecified)	-0.3	i	i	i	i	i
Cc1cc(Nc2cccc(Br)c2)c2ccccc2n1	-1.8	i	i	i	i	i
CCc1ccc(Nc2n[n+](-c3ccccc3)c(-c3c(Cl)cccc3Cl)s2)cc1	-1.3	i	i	i	i	i
O=[N+]([O-])c1ccc(-c2nc3ccc([N+](=O)[O-])cc3[nH]2)cc1	0.33	i	i	i	i	i
CCOC(=O)C1=C(C)NC(SC)=C(C#N)C1CC(C)C (stereo unspecified)	-7.1*	i	i	i	i	i
O=C(CN1CCC(C(O)(c2ccccc2)c2ccccc2)CC1)Nc1ccccc1	-4.8*	i	i	i	i	i
N#CCCN(Cc1cccnc1)S(=O)(=O)c1ccc(S(=O)(=O)N2CCCCCC2)cc1	0.68	i	i	i	i	i
O=C(NCCN1CCN(c2ccccc2)CC1)Nc1ccccc1Br	0.76	i	i	i	i	i
Cc1ccc(CNc2nc3ccccc3n2C)cc1	-6.4*	i	i	i	i	i
Cc1cc2oc(=O)cc(CN3CCN(Cc4ccccc4)CC3)c2cc1O	-2.8	i	i	i	i	79*
COc1ccc(C)cc1NS(=O)(=O)c1cc(C)ccc1C	0.73	i	i	i	i	i
Nn1c(Cc2cccc3ccccc23)nnc1SCc1ccccc1	-4.6*	i	i	i	i	i
CCN(Cc1cnn(C)c1)C(=O)c1ccc2nc(Cc3cccc(Cl)c3)oc2c1	0.62	i	i	i	i	i
c1ccc(CN=C2NN=C(c3cc4ccccc4o3)CS2)cc1	0.04	i	i	i	i	i
CN(Cc1nc(-c2ccc3c(c2)OCO3)no1)CC1(N2CCOCC2)CCCCC1	1.9	i	i	35*	i	i
Nc1nc(Cl)cc(N2CCC(c3cc(-c4ccc(Cl)cc4)n[nH]3)CC2)n1	1.3	i	i	i	i	i
CC(NC(=O)C12CC3CC(CC(O)(C3)C1)C2)c1ccc(Cl)cc1Cl (stereo unspecified)	0.45	i	i	i	i	i
O=C(Nc1cccc(F)c1)C1CCCN(S(=O)(=O)c2ccc(-n3cnnn3)cc2)C1 (stereo unspecified)	1.6	i	i	i	i	i
CN(CCc1nc2ccc(Cl)cc2[nH]1)Cc1nc(CC2CC2)no1	-0.49	i	i	i	i	105*
COc1cc(/C=N/N=C(N)N)ccc1OCc1ccccc1Cl	-16*	i	i	i	i	i
COc1ccc2ccccc2c1-c1sc(Nc2ccccc2)n[n+]1-c1ccc(F)cc1	-5.6*	i	i	i	i	i
COc1ccc(CN2CCN(C(=O)c3ccc(F)cc3)CC2)c(OC)c1	-0.3	i	i	i	-6*	i
O=C(O)C1CCCCC1C(=O)NCCc1ccc(F)cc1 (stereo unspecified)	0.27	i	i	10*	i	i
SMILES	Kir21 block	TRPC6 inh	TRPC6 act	TRPC4 PAM	TRPC4 block	TRPC4 agonist
COc1cccc(C(=O)NC(=S)Nc2ccc(N3CCCC3)cc2)c1	1.7	i	i	i	i	i
CC(C)(C)n1cnc2cc(NCc3ccc(Br)cc3)ccc21	0.08	i	i	25*	i	i
CN(CC(=O)Nc1ccccc1Cl)C(=O)COC(=O)C1CCN(c2ccc(C(F)(F)F)cn2)CC1	-0.8	i	i	i	i	i
CC(Oc1ccc(Cl)cc1Cl)c1nc(-c2ccccn2)no1 (stereo unspecified)	0.09	i	i	i	-6*	i
O=C(c1ccc(Cl)c(Cl)c1)N1CCN(c2ccccn2)CC1	0.59	i	i	i	i	i
Oc1ccccc1CNCC12CC3CC(CC(C3)C1)C2	-1.1	i	i	i	i	i
COc1ccccc1S(=O)(=O)Cc1ccc(C(=O)NCc2ccccc2)o1	-0.01	i	i	i	i	i
c1ccc(CNc2ncnc3ccccc23)cc1	-0.18	i	i	i	i	i
Cn1ccc(C(=O)N/N=C/c2ccncc2)n1	-0.13	i	i	i	i	i
COc1ccc(OCCN2CCOCC2)cc1	-0.66	i	i	i	i	i
Cc1nnc2sc(-c3csc4c3CCCC4)nn12	1.1	i	i	i	-6*	i
CN(C(=S)NC(=O)CCCOc1ccc(Cl)cc1Cl)c1ccccc1	-4.9*	i	i	i	i	i
COc1cc(NC(=O)c2ccccc2)cc(OC)c1	0.14	i	i	i	i	i
C=CCn1c(SCc2ccccc2C#N)nnc1-c1cc(Br)ccc1O	-8.3*	i	i	i	i	i
C=CCSC(=S)NC1CCS(=O)(=O)C1 (stereo unspecified)	1.2	i	i	i	i	i
Cc1cccc(NC(=O)CSCC(=O)Nc2cc(Cl)ccc2N2CCN(C)CC2)c1	-4.6*	i	i	i	i	i
COc1cccc(NC(=O)c2nc(SC)ncc2Cl)c1	-0.81	i	i	i	i	i
CC(C)c1cccc(OCCCCN(C)C)c1	-0.04	i	i	17*	i	i
CNS(=O)(=O)c1ccc(NC(=O)Nc2cccc(F)c2)cc1	-0.61	i	i	i	i	44*
Cn1c(=O)c(C(=O)COC(=O)c2cc(-c3ccco3)nc3ccccc23)c(N)n(CC2CC2)c1=O	1	i	i	i	i	i
